This note sets out measurements from ChEMBL document CHEMBL1123846, “Chemical differentiating agents. Differentiation of HL-60 cells by hexamethylenebis[acetamide] analogues” (1987).

Test [1] concerns HL-60. Put plainly: Differentiation studies was conducted with the HL-60 human myeloid leukemia cell line and Total cells were counted with a Coulter counter, at a concentration of 2.0 mM (number of experiments = 1). It is filed as functional. An outline of the steps:
(§1)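 HL-60 cells seeded at 2×10^5/mL with test agent added from ethanol or Me2SO stock; final Me2SO no more than 77 mM. Total cells counted on a Coulter counter on day 4.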

Test [2] deals with HL-60. Put plainly: Percent of viability for HL-60 cells was determined by dividing number of viable differentiated cells by total number of viable cells, at concentration of 1.0 mM. It is filed as functional, Homo sapiens. A digest of the protocol:
(§2)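 HL-60 cultures were seeded at 2×10^5/mL with agent added from ethanol or Me2SO, final Me2SO up to 77 mM, and harvested on day 4. Total cells were counted on a Coulter counter, and the viable fraction of total cells was determined by trypan blue exclusion.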

Test [3] deals with HL-60. In words: Percent of viability for HL-60 cells was determined by dividing number of viable differentiated cells by total number of viable cells, at concentration of 2.0 mM. It is filed as functional, Homo sapiens. A digest of the protocol:
as §2

Test [4] has as its system HL-60. Put plainly: Percent of differentiated HL-60 cells was determined by dividing number of viable differentiated cells by total number of viable cells, at a concentration of 2.0 mM. The format is functional, Homo sapiens. A digest of the protocol:
(§3)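 HL-60 cells started at 2×10^5/mL and counted on day 4. Test agents were added from ethanol or Me2SO, with final Me2SO at most 77 mM. Differentiation was scored by formazan production, which requires superoxide from living cells. % D is the number of viable differentiated cells divided by the total number of viable cells.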

For test [5], the system named is HL-60. Put plainly: Percent of differentiated HL-60 cells was determined by dividing number of viable differentiated cells by total number of viable cells, at a concentration of 1.0 mM. It is filed as functional, Homo sapiens. A digest of the protocol:
as §3

The subject of test [6] is HL-60. In words: Percent of viability for HL-60 cells was determined by dividing number of viable differentiated cells by total number of viable cells, at concentration of 1.5 mM. The format is functional, Homo sapiens. A digest of the protocol: as §2
Test [7] relates to HL-60. In words: Differentiation studies was conducted with the HL-60 human myeloid leukemia cell line and Total cells were counted with a Coulter counter, at a concentration of 1.5 mM. The format is functional. An outline of the steps:
as §1

Test [8] has as its system HL-60. Put plainly: Differentiation studies was conducted with the HL-60 human myeloid leukemia cell line and total cells were counted with a Coulter counter, at a concentration of 1.0 mM. It is filed as functional. A digest of the protocol:
as §1

Test [9] concerns HL-60. In words: Percent of differentiated HL-60 cells was determined by dividing number of viable differentiated cells by total number of viable cells, at a concentration of 1.5 mM. It is filed as functional, Homo sapiens. A digest of the protocol: as §3
Test [10] concerns HL-60. In words: Percent of differentiated HL-60 cells was determined by dividing number of viable differentiated cells by total number of viable cells, at a concentration of 2.5 mM. It is filed as functional, Homo sapiens. An outline of the steps: as §3
Test [11] concerns HL-60. In words: Differentiation studies was conducted with the HL-60 human myeloid leukemia cell line and Total cells were counted with a Coulter counter, at a concentration of 2.5 mM. The format is functional. A digest of the protocol: as §1
Test [12] deals with HL-60. Put plainly: Differentiation studies was conducted with the HL-60 human myeloid leukemia cell line and total cells were counted with a Coulter counter, at a concentration of 2.0 mM. It is filed as functional. An outline of the steps:
as §1

Test [13] concerns HL-60. Put plainly: Percent of viability for HL-60 cells was determined by dividing number of viable differentiated cells by total number of viable cells, at concentration of 2.5 mM. It is filed as functional, Homo sapiens. A digest of the protocol:
as §2

The subject of test [14] is HL-60. In words: Percent of viability for HL-60 cells was determined by dividing number of viable differentiated cells by total number of viable cells, at concentration of 3.0 mM. It is filed as functional, Homo sapiens. A digest of the protocol: as §2
For test [15], the system named is HL-60. In words: Differentiation studies was conducted with the HL-60 human myeloid leukemia cell line and Total cells were counted with a Coulter counter, at a concentration of 3.0 mM. It is filed as functional. A digest of the protocol: as §1
For test [16], the system named is HL-60. Put plainly: Percent of differentiated HL-60 cells was determined by dividing number of viable differentiated cells by total number of viable cells, at a concentration of 3.0 mM. It is filed as functional, Homo sapiens. An outline of the steps: as §3
Test [17] deals with HL-60. Put plainly: Percent of viability for HL-60 cells was determined by dividing number of viable differentiated cells by total number of viable cells, at concentration of 4.0 mM. The format is functional, Homo sapiens. A digest of the protocol: as §2
Test [18] deals with HL-60. Put plainly: Differentiation studies was conducted with the HL-60 human myeloid leukemia cell line and Total cells were counted with a Coulter counter, at a concentration of 4.0 mM. It is filed as functional. An outline of the steps:
as §1

Test [19] deals with HL-60. Put plainly: Percent of differentiated HL-60 cells was determined by dividing number of viable differentiated cells by total number of viable cells, at a concentration of 4.0 mM. The format is functional, Homo sapiens. A digest of the protocol:
as §3

For test [20], the system named is HL-60. In words: Differentiation studies was conducted with the HL-60 human myeloid leukemia cell line and Total cells were counted with a Coulter counter, at a concentration of 64 mM. The format is functional. An outline of the steps:
as §1

The subject of test [21] is HL-60. In words: Percent of viability for HL-60 cells was determined by dividing number of viable differentiated cells by total number of viable cells, at concentration of 64 mM. It is filed as functional, Homo sapiens. An outline of the steps: as §2
For test [22], the system named is HL-60. Put plainly: Percent of differentiated HL-60 cells was determined by dividing number of viable differentiated cells by total number of viable cells, at a concentration of 38 mM. The format is functional, Homo sapiens. A digest of the protocol:
as §3

Test [23] has as its system HL-60. In words: Differentiation studies was conducted with the HL-60 human myeloid leukemia cell line and Total cells were counted with a Coulter counter, at a concentration of 77 mM. The format is functional. An outline of the steps:
as §1

In test [24] the test system is HL-60. In words: Percent of viability for HL-60 cells was determined by dividing number of viable differentiated cells by total number of viable cells, at concentration of 38 mM. It is filed as functional, Homo sapiens. A digest of the protocol:
as §2

For test [25], the system named is HL-60. Put plainly: Percent of differentiated HL-60 cells was determined by dividing number of viable differentiated cells by total number of viable cells, at a concentration of 77 mM. It is filed as functional, Homo sapiens. An outline of the steps: as §3
Test [26] deals with HL-60. Put plainly: Percent of differentiated HL-60 cells was determined by dividing number of viable differentiated cells by total number of viable cells, at a concentration of 64 mM. The format is functional, Homo sapiens. An outline of the steps:
as §3

Test [27] concerns HL-60. In words: Differentiation studies was conducted with the HL-60 human myeloid leukemia cell line and total cells were counted with a Coulter counter, at a concentration of 38 mM. The format is functional. An outline of the steps:
as §1

The subject of test [28] is HL-60. Put plainly: Percent of viability for HL-60 cells was determined by dividing number of viable differentiated cells by total number of viable cells, at concentration of 77 mM. The format is functional, Homo sapiens. An outline of the steps:
as §2

Regarding `CC(=O)NCCCCCC(=O)N(C)C`, the Total cells was 940000 mL in the test on HL-60 [1], 1.07e+06 mL in the test with HL-60 [7] and 700000 mL in the test on HL-60 [8]. Further, the results for the V in the test with HL-60 [2], in the test on HL-60 [3] and in the test with HL-60 [6] were 85%, 82% and 78%, respectively. The D came out at 12% in the test on HL-60 [4], 24% with HL-60 [5] and 13% in the test on HL-60 [9].
As for `CC(=O)N(C)CCCCCCN(C)C(C)=O`, the V in the test with HL-60 [2] worked out at 90%; in the test with HL-60 [3] it was 57%; in the test on HL-60 [13] it was 32%; with HL-60 [14], 30%. Besides, the D amounted to 93% with HL-60 [10], 74% with HL-60 [4], 10% with HL-60 [5] and 94% in the test on HL-60 [16]. Besides, the Total cells in the test on HL-60 [11] stood at 510000 mL; in the test on HL-60 [12] it was 700000 mL; in the test on HL-60 [8], 1.12e+06 mL; in the test with HL-60 [15] it was 420000 mL.
In the case of `CC(=O)NCCCCCCNC(C)=O` [HEXAMETHYLENEBISACETAMIDE], the Total cells with HL-60 [12] turned out to be 690000 mL; in the test on HL-60 [18], 390000 mL; in the test with HL-60 [15], 520000 mL. Moreover, the V with HL-60 [3] was determined as 74%; with HL-60 [17] it was 29%; in the test with HL-60 [14], 68%. The D in the test with HL-60 [4] was determined as 32%; with HL-60 [19] it was 84%; with HL-60 [16], 59%.
As to `C[S+](C)[O-]` [DIMETHYL SULFOXIDE], the values for the Total cells in the test with HL-60 [20], with HL-60 [23] and with HL-60 [27] were 980000 cells/mL, 930000 cells/mL and 970000 cells/mL, respectively. For the same compound, the values for the V with HL-60 [21], in the test with HL-60 [24] and with HL-60 [28] were 96%, 97% and 94%, respectively. The results for the D in the test with HL-60 [22], in the test with HL-60 [25] and in the test on HL-60 [26] were 6%, 6% and 9%, respectively.
